Screens from PubChem.
A selection: hits, their analogues and other compounds. The true share with any hit is near 1%.
procasp7 counter = counter-screen for procaspase-3 activators: activators of human procaspase-7; P55210; recombinant procaspase-7, Ac-DEVD-pNA absorbance 405 nm; D23A/D198A/D206A triple mutant, cannot self-cleave; scale: DMSO 0, 5 µM enzyme 100; activation, % at 8.5 µM; 330,000 compounds, 0.093% hits; AID 463210;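 active means percent activation above the screen-wide mean plus 3 SD, cut at about 25% in these data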
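Assay system – Uncleavable procaspase-7 mutant enzyme · Quantity – 2 µM procaspase-7 mutant as dispensed · Times – 1 h preincubation, 2 h reaction · Dosing – single nominal 8.5 µM compound dose, 0.8% DMSO final · Buffer or medium – Zinc-free 50 mM HEPES buffer, pH 7.4, with NaCl and Triton X-100 · Detection – Epi-absorbance of released pNA at 405 nm, two timepoints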
proCasp3 act = activators of human procaspase-3. P42574. recombinant procaspase-3 D3A, Ac-DEVD-pNA absorbance 405 nm. activation, % at 8.5 µM. 330,000 compounds, 0.11% hits;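 active means activation above the mean of all tested compounds plus 3 SD, cut at about 21% in these data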;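 further: 0% = DMSO alone and 100% = DMSO wells spiked with extra 5 µM PC-3 D3A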
Target sequence (P42574 whole entry D9A/D28A/D175A): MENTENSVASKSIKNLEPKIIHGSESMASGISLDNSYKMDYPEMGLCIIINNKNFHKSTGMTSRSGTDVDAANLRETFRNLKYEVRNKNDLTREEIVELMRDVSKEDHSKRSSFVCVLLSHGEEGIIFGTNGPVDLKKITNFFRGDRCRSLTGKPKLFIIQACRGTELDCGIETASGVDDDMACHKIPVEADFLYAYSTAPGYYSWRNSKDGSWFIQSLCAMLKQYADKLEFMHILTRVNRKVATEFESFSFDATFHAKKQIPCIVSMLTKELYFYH
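Assay system – Procaspase-3 D3A mutant, all three cleavage aspartates alanine · Controls – DMSO-only low control, 5 µM PC-3 D3A high control · Schedule – 1 h compound preincubation, 2 h substrate hydrolysis at 25 °C · Signal – 405 nm absorbance of p-nitroaniline, reads at 0 and 120 min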
LYPLA2 inh = counter-screen for PME1 inhibitors: inhibitors of human LYPLA2; recombinant LYPLA2, FP-Rh probe fluorescence polarization; 320,000 compounds, 0.38% hits; AID 2177; O95372; inhibition, % at 5.9 µM;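 active means inhibition above the screen-wide mean plus 3 SD, limit set per campaign, cut at about 26% in these data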;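 further: 0% = LYPLA2 with DMSO and 100% = wells lacking LYPLA2 enzyme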
LYPLA1 inh = blocks human lysophospholipase 1, a PME1 counter-screen | 320,000 compounds, 0.16% hits | inhibition, % at 5.9 µM | recombinant LYPLA1, FP-Rh probe fluorescence polarization | O75608;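 active means inhibition above the mean of all tested compounds plus 3 SD, set per campaign, cut at about 14% in these data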;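 further: inhibitors block serine hydrolase probe labeling of LYPLA1 so polarization falls; 0% = enzyme with DMSO and 100% = wells lacking LYPLA1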
Fam108B counter = Fam108B inhibition, counter-screen for RBBP9 inhibitors; recombinant Fam108B, FP-Rh probe fluorescence polarization; inhibition, % at 9.51 µM; 300,000 compounds, 0.33% hits; AID 1947;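 active means inhibition above the screen mean inhibition plus 3 SD, computed separately per campaign, cut at about 18% in these data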;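 further: inhibitors lower polarization as less probe binds the enzyme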
PME-1 primary = PME-1 (human) inhibition; 320,000 compounds, 0.53% hits; Q9Y570; recombinant PME-1, FP-Rh probe fluorescence polarization; inhibition, % at 5.9 µM; AID 2130;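 active means inhibition above the campaign mean of all compounds plus 3 SD, cut at about 26% in these data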;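 further: competitive labeling of PME-1 active site by serine hydrolase directed probe; 0% = PME-1 with DMSO and 100% = wells lacking PME-1 enzyme; inhibitors block probe labeling so polarization falls and inhibition rises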
Target sequence (Q9Y570 whole entry, looked up): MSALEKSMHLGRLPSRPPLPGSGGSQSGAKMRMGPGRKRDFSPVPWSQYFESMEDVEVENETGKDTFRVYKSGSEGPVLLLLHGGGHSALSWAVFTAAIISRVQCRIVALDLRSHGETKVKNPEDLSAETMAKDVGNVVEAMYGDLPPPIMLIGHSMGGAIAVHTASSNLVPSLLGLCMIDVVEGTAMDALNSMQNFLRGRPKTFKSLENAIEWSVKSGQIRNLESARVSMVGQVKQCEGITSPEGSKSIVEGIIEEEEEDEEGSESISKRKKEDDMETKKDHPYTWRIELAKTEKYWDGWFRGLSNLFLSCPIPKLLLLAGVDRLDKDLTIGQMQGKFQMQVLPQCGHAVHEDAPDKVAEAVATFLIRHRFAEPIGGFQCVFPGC
LYPLA1 conf = counter-screen for PME1 inhibitors: confirmation of human LYPLA1 inhibitors. shares compounds with LYPLA1 inh. recombinant LYPLA1, FP-Rh probe fluorescence polarization. inhibition, % at 5.9 µM. 480 compounds, 69% hits. AID 2233;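 active means mean inhibition across replicates above the hit cutoff set in the primary screen, cut at about 15% in these data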;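 further: loss of FP-Rh probe labeling of LYPLA1 seen as lower polarization; 0% = LYPLA1 with DMSO and 100% = wells lacking LYPLA1 enzyme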
Active calls of the source: *.

`COc1ccc(Cl)cc1NC(=O)CN1CCC(n2nnc3ccccc32)CC1` gave procasp7 counter 0, proCasp3 act 6, LYPLA2 inh -3, LYPLA1 inh 15*, Fam108B counter 2, PME-1 primary 2 and LYPLA1 conf 19*.
Screening CCOC(=O)c1cccc(NC(=O)c2ccc3c(c2)C(=O)N(CC2CCCO2)C3=O)c1 (stereo not given) returned procasp7 counter 14, proCasp3 act 1, LYPLA2 inh 3, LYPLA1 inh 28*, Fam108B counter -4, PME-1 primary -10 and LYPLA1 conf 31*.
`O=C(COC(=O)CCCN=C1NS(=O)(=O)c2ccccc21)NC(=O)NC1CCCC1` gave procasp7 counter 15, proCasp3 act 2, LYPLA2 inh 4, LYPLA1 inh 0, Fam108B counter -3 and PME-1 primary -3.
Screening CCOC(=O)C1=C(COC(=O)c2cc(Br)c(Br)s2)NC(=O)NC1C (stereo not given) returned procasp7 counter 4, proCasp3 act 15, LYPLA2 inh -3, LYPLA1 inh -3, Fam108B counter -1 and PME-1 primary 2.
For CN(C)C=Nc1c(Br)cc(Br)c2nonc12 the results were procasp7 counter 1, proCasp3 act -9, LYPLA2 inh -2, LYPLA1 inh 14*, Fam108B counter 12, PME-1 primary 6 and LYPLA1 conf -1.
Screening COc1cc(S(=O)(=O)NCc2ccccc2)ccc1-n1cnnn1 returned procasp7 counter -1, proCasp3 act 1, LYPLA2 inh 5, LYPLA1 inh 15*, Fam108B counter -1, PME-1 primary 4 and LYPLA1 conf 2.
O=C1CCN(C(=O)/C=C/c2ccccc2)c2ccccc21 was read as procasp7 counter 6, proCasp3 act 13, LYPLA2 inh 13, LYPLA1 inh 15*, Fam108B counter -1, PME-1 primary 0 and LYPLA1 conf 23*.
For O=C(CCCc1c[nH]c2ccccc12)NCCc1c[nH]c2ccccc12 the results were procasp7 counter -4, proCasp3 act 6, LYPLA2 inh -7, LYPLA1 inh -6, Fam108B counter 0 and PME-1 primary 0.
`CC(C)Sc1nnc([C@H](Cc2c[nH]c3ccccc23)NC(=O)OC(C)(C)C)o1` gave procasp7 counter 18, proCasp3 act -2, LYPLA2 inh 5, LYPLA1 inh 46*, Fam108B counter 1, PME-1 primary -6 and LYPLA1 conf 2.
CC(=O)N1CCc2cc(S(=O)(=O)C(C)CC(=O)Nc3ccc(OC(F)(F)F)cc3)ccc21 (stereo not given) was read as procasp7 counter -2, proCasp3 act 3, LYPLA2 inh 0, LYPLA1 inh -4, Fam108B counter 0 and PME-1 primary -1.
Screening Cc1ccc(CNC(=O)c2ccc3c(=O)[nH]c4c(C(=O)NCC5CCCO5)sc(=S)n4c3c2)cc1 (stereo not given) returned procasp7 counter 1, proCasp3 act -12, LYPLA2 inh 7, LYPLA1 inh 1, Fam108B counter 17 and PME-1 primary 16.
CCc1ccc(N2C(=O)Cc3c2nc(N)c(C#N)c3N)cc1 was read as procasp7 counter 12, proCasp3 act 1, LYPLA2 inh -2, LYPLA1 inh 0, Fam108B counter 0 and PME-1 primary 7.
`O=C(N/C=C\c1ccccc1)NCc1ccc(Cl)cc1` gave procasp7 counter -2, proCasp3 act -6, LYPLA2 inh -15, LYPLA1 inh -4, Fam108B counter -5 and PME-1 primary -8.
COC(=O)C(=C/C=C/N1CCOCC1)C(=O)OC was read as procasp7 counter 2, proCasp3 act -15, LYPLA2 inh 14, LYPLA1 inh 15*, Fam108B counter 6, PME-1 primary 7 and LYPLA1 conf -1.
For CCc1nc(Nc2ccncc2)c2oc3ccccc3c2n1 the results were procasp7 counter -6, proCasp3 act 0, LYPLA2 inh 4, LYPLA1 inh -2, Fam108B counter 0 and PME-1 primary 1.
COc1ccccc1NC(=O)c1ccccc1C(=O)Nc1ccccc1OC was read as procasp7 counter 10, proCasp3 act 2, LYPLA2 inh 12, LYPLA1 inh 7, Fam108B counter 3 and PME-1 primary 0.
Screening COc1[nH]c(/N=C/c2ccccc2)c(C#N)c1C#N returned procasp7 counter 2, proCasp3 act -5, LYPLA2 inh 21, LYPLA1 inh 17*, Fam108B counter 17, PME-1 primary 20 and LYPLA1 conf 17*.
For CC1CCCC(NC(=O)C2N(CCCN3CCCC3)C(=O)C3C(C(=O)Nc4cccc(Cl)c4)C4C=CC32O4)C1C (stereo not given) the results were procasp7 counter -5, proCasp3 act -8, LYPLA2 inh 1, LYPLA1 inh -3, Fam108B counter 2 and PME-1 primary -7.
Screening Cc1ccc(OCC(=O)N2CCN(c3ccc([N+](=O)[O-])c(N4CCOCC4)c3)CC2)cc1 returned procasp7 counter -28, proCasp3 act -8, LYPLA2 inh 8, LYPLA1 inh 41*, Fam108B counter 1, PME-1 primary -4 and LYPLA1 conf 49*.
For Cc1cc(C)c2oc(C(=O)N3CCN(Cc4ccccc4)CC3)cc(=O)c2c1 the results were procasp7 counter 5, proCasp3 act -6, LYPLA2 inh -6, LYPLA1 inh 21*, Fam108B counter -4, PME-1 primary 3 and LYPLA1 conf 26*.
O=C1NC(=S)S/C1=C\c1coc2ccccc2c1=O was read as procasp7 counter -19, proCasp3 act -2, LYPLA2 inh 7, LYPLA1 inh 17*, Fam108B counter 3, PME-1 primary 4 and LYPLA1 conf -2.
COc1ccc(NC2=NCC(=O)N2Cc2cccs2)cc1 was read as procasp7 counter -1, proCasp3 act 3, LYPLA2 inh 14, LYPLA1 inh 2, Fam108B counter -2 and PME-1 primary 1.
For O=C(COc1ccccc1)N1CCN(c2ccc([N+](=O)[O-])c(N3CCCCC3)c2)CC1 the results were procasp7 counter 5, proCasp3 act -4, LYPLA2 inh 5, LYPLA1 inh 12, Fam108B counter -1 and PME-1 primary -2.
Screening COc1cc2[nH]c(=O)n(CCCCCC(=O)N3CC=C(c4ccccc4)CC3)c(=O)c2cc1OC returned procasp7 counter -12, proCasp3 act 7, LYPLA2 inh 21, LYPLA1 inh 17*, Fam108B counter -7, PME-1 primary -2 and LYPLA1 conf 18*.
`COCCCNC(=O)c1cc2cc(Br)ccc2oc1=O` gave procasp7 counter -7, proCasp3 act 6, LYPLA2 inh 5, LYPLA1 inh 4, Fam108B counter 9 and PME-1 primary 5.
